Assay [1] concerns Rattus norvegicus. The experiment in a line: (§1) Ex vivo inhibition of collagen-induced blood platelet aggregation in rat was measured 2 hr after oral administration of 50 mg/kg. It is filed as functional. More on the design: scale not given here. The essentials: (§2)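 Overnight-fasted rats were dosed orally at (50 mg/10 mL)/kg in 0.5% Tween 80; controls got vehicle at 10 mL/kg. PRP was made from carotid citrated blood 2 h later under pentobarbital. Collagen suspension (absorbance 0.270 at 420 nm) drove aggregation at 30 °C, 1100 rpm. Read-out was the initial maximal rate of absorbance fall (ΔA/min). Inhibition percent is versus controls; 5–7 rats, mean ± SD.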

For assay [2], the species on record is Rattus norvegicus. The assay is described as follows: Inhibition of collagen-induced blood platelet aggregation in rat after 6 hrs. It is filed as functional. An outline of the steps: (§3)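 Fasted rats received one oral 50 mg/kg dose in 0.5% Tween 80, and PRP was prepared 3, 6 or 24 h later; vehicle controls were bled at 3 h. Collagen-induced aggregation was read as initial maximal rate ΔA/min at 30 °C. Percent inhibition is versus controls; 5–7 animals, mean ± SD.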

The species entered for assay [3] is Rattus norvegicus. The experiment in a line: In vitro inhibition of collagen-induced blood platelet aggregation. It is filed as functional. An outline of the steps: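 Rat PRP (about 5 × 10⁵ platelets/μL) was preincubated with compound added in saline or MeOH. Aggregation was started with bovine tendon collagen suspension in Tris buffer (absorbance 0.270 at 420 nm; lag 2–3 min). Read at 30 °C, 1100 rpm, as initial maximal rate ΔA/min. EC50 is the concentration giving 50% inhibition.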

Assay [4] relates to Rattus norvegicus. The assay is described as follows: Ex vivo inhibition of collagen-induced blood platelet aggregation in rat was measured 2 hr after administration of vehical alone. It is filed as functional. The essentials:
as §2

The species named for assay [5] is Rattus norvegicus. The assay is described as follows: Inhibition of collagen-induced blood platelet aggregation in rat after 3 hrs. It is filed as functional. The essentials:
as §3

The species entered for assay [6] is Rattus norvegicus. The assay is described as follows: In vitro inhibition of ADP-induced blood platelet aggregation. The assay is classed as functional. The essentials: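 Rat carotid citrated blood was spun at 230g for 7 min to give PRP, adjusted with PPP to about 5 × 10⁵ platelets/μL. Compound in saline or MeOH was added before 10 μM ADP in Tris-HCl/NaCl pH 7.4 with CaCl₂. Aggregation was read at 30 °C, 1100 rpm, as maximal ΔA. EC50 is the concentration giving 50% inhibition.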

The species named for assay [7] is Rattus norvegicus. The assay is described as follows: Inhibition of collagen-induced blood platelet aggregation in rat after 24 hr. The assay is classed as functional. An outline of the steps: as §3
The species named for assay [8] is Rattus norvegicus. The experiment in a line: Inhibition of ADP-induced blood platelet aggregation in rat after 6 hr. It is filed as functional. An outline of the steps: (§4)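 This is an ex vivo time course after a single oral 50 mg/kg dose in 0.5% Tween 80 to fasted rats, with PRP made at 3, 6 or 24 h; controls got vehicle 3 h before blood collection. ADP (10 μM) aggregation was read as extent ΔA at 30 °C. Percent inhibition is versus controls; 5–7 animals, mean ± SD.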

Assay [9] has as its system Rattus norvegicus. The description is as §1. It is filed as functional. An outline of the steps:
as §2

For assay [10], the species on record is Rattus norvegicus. The assay is described as follows: Inhibition of ADP-induced blood platelet aggregation in rat after 24 hr. It is filed as functional. The essentials: as §4
The species named for assay [11] is Rattus norvegicus. The experiment in a line: Inhibition of ADP-induced blood platelet aggregation in rat after 3 hr. The assay is classed as functional. An outline of the steps: as §4
In assay [12] the test system is Rattus norvegicus. The experiment in a line: Effect on systolic blood pressure in rat after an oral dose at 50 mg/kg (5h after dose). It is filed as functional, Artery. An outline of the steps: (§5)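 Male Wistar-Imamichi rats, 250 g, were given the compound orally at (50 mg/7.5 mL)/kg as a suspension in 0.5% CMC or 0.5% Tween 80. Systolic pressure and heart rate were taken by tail-cuff after prewarming at 55–60 °C for 3 min, before dosing and at set times after. Five rats per group, mean ± SD. Pressure is reported as decrease and heart rate as percent change.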

Assay [13] concerns Rattus norvegicus. The experiment in a line: Effect of compound on heart rate in rat after an oral dose at 50 mg/kg. It is filed as functional. An outline of the steps:
as §5

Assay [14] relates to Rattus norvegicus. The experiment in a line: Effect on heart rate in rat after an oral dose at 50 mg/kg (3h after dose). The assay is classed as functional. An outline of the steps:
as §5

The test system of assay [15] is Rattus norvegicus. The experiment in a line: Effect on systolic blood pressure in rat after an oral dose at 50 mg/kg (3h after dose). It is filed as functional, Artery. An outline of the steps:
as §5

Assay [16] relates to Rattus norvegicus. The experiment in a line: Effect on heart rate in rat after an oral dose at 50 mg/kg (4h after dose). The assay is classed as functional. An outline of the steps: as §5
The test system of assay [17] is Rattus norvegicus. The assay is described as follows: Effect on systolic blood pressure in rat after an oral dose at 50 mg/kg. It is filed as functional, Artery. An outline of the steps:
as §5

The test system of assay [18] is Rattus norvegicus. The assay is described as follows: Effect on systolic blood pressure in rat after an oral dose at 50 mg/kg (1h after dose). The assay is classed as functional, Artery. An outline of the steps:
as §5

The subject of assay [19] is Rattus norvegicus. The assay is described as follows: Effect on heart rate in rat after an oral dose at 50 mg/kg (1h after dose). The assay is classed as functional. The essentials:
as §5

The structures appear in SMILES notation. pEC50: −log10 of the molar value.

As usually defined, the pEC50 is −log10 of the EC50, conventionally taken in molar units. In the case of `CCOC(=O)N1CCc2c(sc3c2CN2CC(=O)NC2=N3)C1.Cl`, the “Delta A/min” value worked out at 115000 in the assay on Rattus norvegicus [1]; 0.072 in the assay listed under Rattus norvegicus [2]; 0.171 with Rattus norvegicus [4]; 120000 in the assay filed under Rattus norvegicus [5]; 30000 in the assay listed under Rattus norvegicus [7]. The pEC50 in the assay listed under Rattus norvegicus [3] was 6.92; in the assay listed under Rattus norvegicus [6], 5.92.
Take `Cc1sc2c(c1C)CN1CC(=O)NC1=N2.Cl`: the Delta A/min was 0.168 in the assay filed under Rattus norvegicus [8]; 0.153 in the assay listed under Rattus norvegicus [2]; 0.073 ΔA/min in the assay with Rattus norvegicus [9]; 0.168 in the assay filed under Rattus norvegicus [10]; 0.094 in the assay listed under Rattus norvegicus [5]; 0.164 in the assay listed under Rattus norvegicus [7]. Besides, the Delta A/min in the assay filed under Rattus norvegicus [11] stood at 0.173. Moreover, the pEC50 in the assay filed under Rattus norvegicus [3] was 6.00; in the assay listed under Rattus norvegicus [6], 5.30.
With `CN(C(=O)CCCOc1ccc2[nH]c(=O)ccc2c1)C1CCCCC1` [CILOSTAMIDE], the “Decrease in blood pressure” value in the assay with Rattus norvegicus [12] is -1; in the assay with Rattus norvegicus [15], -1; in the assay with Rattus norvegicus [18] it was 1. For the same molecule, the “Change in heart rate” value in the assay on Rattus norvegicus [13] is 26%; with Rattus norvegicus [14], 20%; in the assay with Rattus norvegicus [16], 21%; with Rattus norvegicus [19] it was 22%. The values for the pEC50 in the assay listed under Rattus norvegicus [3] and in the assay listed under Rattus norvegicus [6] were 5.92 and 4.92, respectively. This molecule yielded an Initial blood pressure with Rattus norvegicus [17] of 125 mmHg.
In the case of `CCCc1sc2c(c1C)CN1CC(=O)NC1=N2.Cl`, the Delta A/min in the assay listed under Rattus norvegicus [8] was 0.154; in the assay listed under Rattus norvegicus [2], 0.213; with Rattus norvegicus [9], 0.09 ΔA/min; in the assay filed under Rattus norvegicus [5] it was 0.09; in the assay filed under Rattus norvegicus [7] it was 0.242; in the assay filed under Rattus norvegicus [11], 0.128. Moreover, the pEC50 in the assay listed under Rattus norvegicus [3] was 7.10; in the assay filed under Rattus norvegicus [6] it was 6.24.
As for `Cl.O=C1CN2C=c3c4c(sc3=NC2=N1)CCCC4`, the Delta A/min is 0.047 ΔA/min with Rattus norvegicus [1]; 0.195 in the assay listed under Rattus norvegicus [2]; 0.183 with Rattus norvegicus [4]; 0.068 in the assay listed under Rattus norvegicus [5]; 0.185 in the assay filed under Rattus norvegicus [7]. Moreover, the negative logarithm of the EC50 (pEC50) is 4.08 in the assay filed under Rattus norvegicus [3] and 3.60 in the assay filed under Rattus norvegicus [6].
For `CCCc1c(CC)sc2c1CN1CC(=O)NC1=N2.Cl`, the Delta A/min with Rattus norvegicus [9] is 0.008 ΔA/min. For the same molecule, the pEC50 was 5.66 in the assay filed under Rattus norvegicus [3] and 5.52 in the assay filed under Rattus norvegicus [6].
With `Cl.O=C1CN2Cc3c(sc4c3CCCCC4)N=C2N1`, the Delta A/min in the assay on Rattus norvegicus [9] is 0.202 ΔA/min. The pEC50 was 6.77 in the assay filed under Rattus norvegicus [3] and 4.74 in the assay filed under Rattus norvegicus [6].
In the case of `CC1CCCc2c1sc1c2CN2C(=NC(=O)C2C)N1.Cl` (centres undefined), the Delta A/min in the assay on Rattus norvegicus [1] was 0.047 ΔA/min; in the assay with Rattus norvegicus [4], 0.183. For the same molecule, the pEC50 is 7.52 in the assay listed under Rattus norvegicus [3] and 5.52 in the assay listed under Rattus norvegicus [6].
Consider `Cc1scc2c1CN1CC(=O)NC1=N2.Cl`, for which the Delta A/min in the assay on Rattus norvegicus [1] was 0.198 ΔA/min; with Rattus norvegicus [4] it was 0.29. Further, the pEC50 in the assay filed under Rattus norvegicus [3] is 5.46; in the assay filed under Rattus norvegicus [6] it was 4.77.
Turning to `CC1CCCc2c1sc1c2CN2CC(=O)N=C2N1.Cl` (centres undefined), the Delta A/min was determined as 0.079 in the assay filed under Rattus norvegicus [8]; 0.036 in the assay filed under Rattus norvegicus [2]; 0 with Rattus norvegicus [9]; 0.118 in the assay listed under Rattus norvegicus [10]; 0 in the assay filed under Rattus norvegicus [5]; 0.116 in the assay filed under Rattus norvegicus [7]. Also, the Delta A/min in the assay filed under Rattus norvegicus [11] turned out to be 0.053. For the same molecule, the negative logarithm of the EC50 (pEC50) in the assay listed under Rattus norvegicus [3] is 6.74; in the assay listed under Rattus norvegicus [6], 6.28.

The record behind these values is ChEMBL document CHEMBL1121809, “Cyclic guanidines. 14. Imidazo[1,2-a]thienopyrimidin-2-one derivatives as blood platelet aggregation inhibitors” (J Med Chem, 1981).
